Shown are actives, neighbours in structure and some others; about 2.6% of the full set was active somewhere.
SIAE primary: human SIAE inhibitors, primary screen, biochemical, fluorescence polarization, FP-Rh probe, 1536-well HTS; Sialate O-acetylesterase (Homo sapiens), Q9HAT2; SIAE FP-Rh probe binding; inhibition, % at 9.66 µM; 370,000 compounds, 0.69% hits;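 active = inhibition above a cutoff: mean of compounds within the control limits plus 3 SD of those, cut at about 17% in these data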;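 note: 0% = plate median of compound wells and 100% = probe without SIAE protein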
PRMT1 inh: PRMT1 methyltransferase inhibitors, primary screen, biochemical, fluorescence polarization. AID 652257, 2013. inhibition, % at 2.79 µM. 370,000 compounds, 1.3% hits. recombinant PRMT1, activity-based probe fluorescence polarization. Protein arginine N-methyltransferase 1 (Homo sapiens), Q99873;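 active = inhibition above about 21% made by adding two undisclosed values, limit read from the data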
HTRA1 inhibitor: HTRA1 serine protease inhibitors, primary screen, biochemical, fluorescence polarization, HTS; 340,000 compounds, 0.5% hits; inhibition, % at 5.96 µM; recombinant HTRA1, FP-rhodamine activity-based probe; Q92743; in the data active = inhibition above about 36%;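 note: 0% = enzyme with DMSO and 100% = wells lacking enzyme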
Target sequence (Q92743 whole entry, looked up): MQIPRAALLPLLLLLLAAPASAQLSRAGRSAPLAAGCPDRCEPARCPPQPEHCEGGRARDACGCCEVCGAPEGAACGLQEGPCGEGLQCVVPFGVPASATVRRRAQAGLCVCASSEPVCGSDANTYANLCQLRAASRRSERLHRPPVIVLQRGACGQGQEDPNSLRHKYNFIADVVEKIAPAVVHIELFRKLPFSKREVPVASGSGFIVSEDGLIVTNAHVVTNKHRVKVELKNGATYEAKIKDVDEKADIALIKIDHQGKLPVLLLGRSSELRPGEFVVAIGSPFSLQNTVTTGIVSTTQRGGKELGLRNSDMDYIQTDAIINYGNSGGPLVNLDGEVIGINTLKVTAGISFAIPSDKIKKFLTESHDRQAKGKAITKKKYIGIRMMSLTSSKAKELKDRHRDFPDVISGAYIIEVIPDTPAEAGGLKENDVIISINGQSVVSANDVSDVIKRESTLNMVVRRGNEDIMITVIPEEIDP
mABHD4 FP: ABHD4 inhibitors, primary screen, biochemical, fluorescence polarization, mouse; (Lyso)-N-acylphosphatidylethanolamine lipase (Mus musculus), Q8VD66; purified mABHD4, FP-Rh probe fluorescence polarization; inhibition, % at 8.92 µM; 370,000 compounds, 0.54% hits; AID 720543, 2013;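 active = inhibition exceeding the mean over every tested compound plus 3 SD, cut at about 30% in these data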;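 note: 0% = plate median of compound wells and 100% = S159A mutant with DMSO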
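Test system: mABHD4 protein; Read-out basis: % inhibition; Incubation: 45 min + 60 min at 25 °C; Repeats: single replicate; Technique: fluorescence polarization with parallel and perpendicular emission, 525/598 nm; Compound: 8.92 µM, single dose; Benchmarks: full inhibition S159A mutant plus DMSO, zero as sample-well median.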
TCR CD3 inh: inhibitors of human TCR-CD3 interaction, primary screen, biochemical, fluorescence, TAMRA-labeled TCR probe | T-cell receptor (TCR) | inhibition, % at 9.4 µM | 360,000 compounds, 0.37% hits | AID 651800, 2012; in the data active = inhibition above about 19%;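 note: recombinant mutant TCR 2C K166C tagged with TAMRA read by polarization; 0% = receptor in buffer alone and 100% = receptor with positive control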
mABHD4 conf: ABHD4 inhibitors, retest, confirmation, biochemical, fluorescence polarization, mouse | shares compounds with mABHD4 FP | purified mABHD4, FP-Rh probe fluorescence polarization | inhibition, % at 8.92 µM | 1,800 compounds, 55% hits | AID 720658, 2013;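 active = mean inhibition across replicates above the hit cutoff set in the primary screen, cut at about 30% in these data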;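 note: 0% = wild-type ABHD4 with DMSO and 100% = catalytically dead S159A mutant with DMSO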
An asterisk follows results filed as active; nt = no result given.

SMILES	SIAE primary	PRMT1 inh	HTRA1 inhibitor	mABHD4 FP	TCR CD3 inh	mABHD4 conf
CSc1ccc(C(c2c(C(=O)O)[nH]c3ccccc23)c2c(C(=O)O)[nH]c3ccccc23)cc1	5	-5	-18	46*	1	61*
COc1c(/C=C2\SC(=Nc3ccccc3Cl)NC2=O)cccc1[N+](=O)[O-]	-8	-2	-60	-21	-8	nt
COc1cc2c3c(c1)/C(=C1/SC(NC(C)=O)=NC1=O)C(=O)N3C(C)(C)C=C2C	25*	5	9	38*	1	27
COc1cccc(-c2nnc(SCC(=O)Nc3ccc(Oc4ccccc4)cc3)n2Cc2ccco2)c1	-12	11	nt	-41	nt	nt
Oc1ccc(Br)cc1-c1ccnn1-c1ccccc1	5	0	-11	-6	5	nt
CN(C)c1ccc(-c2ccnc3c2CC(C)(C(=O)NCCc2ccccc2)O3)cc1 (stereo unspecified)	8	-2	nt	6	2	nt
CC1CCN(c2ccc(C(=O)O)cc2NS(=O)(=O)c2ccc(Cl)s2)CC1	6	4	nt	38*	nt	44*
CC(=O)c1ccc(NCC(=O)N2CCN(S(=O)(=O)c3ccccc3)CC2)cc1	-1	1	0	-4	1	nt
Cc1ccc(N2NC(=O)/C(=C/c3ccc(-c4ccc(Cl)c(C(=O)O)c4)o3)C2=O)cc1	10	5	5	28	0	nt
CCN(CC)c1ccc2cc(C(N)=O)c(=N)oc2c1	-4	-7	nt	9	1	nt
O=[N+]([O-])c1c(NCCCO)cc(SCc2ccco2)c2nonc12	-2	64*	11	54*	11	16
O=C1/C(=C/C=C/c2ccco2)SC(=S)N1c1ccc(O)cc1	9	25*	23	37*	10	-42
O=C(C1=C(O)C(=O)N(CCc2ccccc2)C1c1cccs1)c1ccco1 (stereo unspecified)	-3	2	1	35*	0	31*
CN(C(=S)Nc1ccc(SC(F)F)cc1)c1ccc(O)cc1	17	30*	31	45*	4	-4
C[C@H]1CN([C@@H](C)CO)C(=O)c2cc(NC(=O)c3ccncc3)ccc2O[C@H]1CN(C)Cc1ccc(C(=O)O)cc1	3	1	10	6	4	nt
Cc1ccc(NC(=O)N2CC(C)OC(C)C2)cc1[N+](=O)[O-] (stereo unspecified)	-2	0	nt	0	3	nt
CN(C)c1ccc(C=Nc2ccc(N(C)C)cc2)cc1	14	22*	35	37*	15	22
Cc1cccc(-c2nnc(SCC(=O)NC3CCCC3)o2)c1	-2	-2	-2	-6	-4	nt
CCCOc1cccc(OCC(=O)Nc2nc3ccccc3[nH]2)c1	-3	9	-6	31*	-4	26
c1ccc(-c2sc3ccccc3c2-c2ccc(OCCN3CCCC3)cc2)cc1	2	-2	-27	31*	0	28
O=C(N1CCC(C(O)(c2ccccc2)c2ccccc2)CC1)n1ncc(C(O)(c2ccccc2)c2ccccc2)n1	-7	-2	nt	70*	nt	68*
O=C(N[C@H](Cc1ccccc1)C(=O)N1CCN(Cc2ccccn2)CC1)[C@H]1O[C@@H](n2ccc(=O)[nH]c2=O)[C@H](O)[C@@H]1O	4	-1	nt	2	5	nt
COc1ccc(S(=O)(=O)NCC(=O)N(CC(=O)NCc2ccco2)C2CCCC2)cc1	-2	3	5	5	-9	nt
COc1cc(CNc2ccc(N3CCOCC3)cc2)cc(Br)c1OC	12	6	28	13	-4	nt
COCCNC(=S)N(C)[C@H]1C[C@H]2c3[nH]c4ccccc4c3CCN2C(=O)[C@H]1[C@H](C)O	4	5	nt	0	-3	nt
SMILES	SIAE primary	PRMT1 inh	HTRA1 inhibitor	mABHD4 FP	TCR CD3 inh	mABHD4 conf
Cc1c(C)c2ccc(OC(C)C(=O)NC3CCN(Cc4ccccc4)CC3)cc2oc1=O (stereo unspecified)	2	0	-2	-1	5	nt
NS(=O)(=O)c1ccc(CCNC(=O)CN2C(=O)NC(c3ccccc3)(c3ccccc3)C2=O)cc1	-2	-4	0	49*	-2	21
O=C1C(=Cc2ccco2)C(=O)c2ccccc21	3	35*	25	35*	3	28
CCC(C)(C)c1ccc(OCCCC[n+]2ccc(C)cc2)c(C(C)(C)CC)c1	3	3	nt	33*	-6	50*
CC(C)CCN1CCC(n2nccc2NC(=O)c2ccc3c(c2)OCO3)CC1	-3	2	0	0	2	nt
Nc1nc2c(ncn2[C@@H]2O[C@H](C(=O)NCC(F)(F)F)[C@@H](O)[C@H]2O)c(=O)[nH]1	4	3	nt	-4	-5	nt
O=C(O)c1ccc(N2CCN(c3ccc(Cl)cc3)CC2)c([N+](=O)[O-])c1	3	-1	-5	38*	-2	47*
CCC(=O)N1CCC1(C)C(=O)Nc1ccc2scnc2c1 (stereo unspecified)	1	19	nt	-1	-7	nt
CCN(c1ccccc1)S(=O)(=O)c1cc(C(=O)OC2CCOC2=O)ccc1C (stereo unspecified)	5	2	3	31*	-1	23
CCCc1c(O)nc(SC2CC(=O)N(c3cc(OC)ccc3OC)C2=O)[nH]c1=O (stereo unspecified)	7	5	3	-3	2	nt
CCN1C(=O)N/C(=C/c2ccc(Sc3ccc(C)cc3)o2)C1=O	4	3	-9	-1	0	nt
NNc1nc2c(F)cccc2s1	11	7	24	77*	-5	32*
Nc1[nH]c(C(=O)c2ccccc2)c(-c2cccc(C(F)(F)F)c2)c1C(=O)NCCc1c[nH]c2ccccc12	13	0	nt	31*	-2	3
Cc1ccc2nc(CN(C)C(=O)[C@H](CCc3ccccc3)NC(=O)[C@H]3O[C@@H](n4cnc5c(N)ncnc54)[C@H](O)[C@@H]3O)[nH]c2c1	13	-2	nt	-6	8	nt
NNc1nc2c(F)cc(F)cc2s1	8	5	13	45*	2	9
COc1ccc(C2=NN(c3ccc(C(=O)O)cc3)C(c3ccc(OC)c(OC)c3)C2)cc1 (stereo unspecified)	-8	0	-2	69*	3	78*
CN(c1ccccc1)c1ccc(/C=C(/CCC(=O)O)c2nc3ccccc3s2)cc1[N+](=O)[O-]	7	11	33	46*	-10	56*
Nc1cc2c(cc1[N+](=O)[O-])-c1ccccc1C2=NO	-15	1	9	49*	-6	21
Cc1cc(C)nc(N/N=C/c2cccc([N+](=O)[O-])c2)n1	-6	2	nt	-2	-2	nt

Assay outcomes: PubChem, The Scripps Research Institute Molecular Screening Center
